Measurements as given in ChEMBL document CHEMBL3576843, “Neopetrocyclamines A and B, polycyclic diamine alkaloids from the sponge Neopetrosia cf exigua” (2015).

Key:
Format in all cases: functional
SF-295 = test: Cytotoxicity against human SF295 cells after 48 hrs by XTT assay; details: SF-295, 48 h
In short: (§1)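 Cells seeded at 5000/well in medium lacking phenol red and antibiotics, allowed 60 min to attach, then compound dilutions or DMSO solvent control added. Incubated 48 h with compound; viability measured by XTT proliferation assay per kit protocol; growth inhibition expressed as GI50.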

UO-31 = test: Cytotoxicity against human UO31 cells after 48 hrs by XTT assay; details: UO-31, 48 h; in short: as §1
A498 = test: Cytotoxicity against human A498 cells after 48 hrs by XTT assay; details: A498, 48 h; in short: as §1

**Q.** What does the source list for C1=C/[C@H]2[C@@H]3CCCC[C@H]3C[C@H]2NCCCN[C@@H]2C[C@@H]3CCCC[C@H]3[C@@H]2/C=C/1?
**A.** GI50 (SF-295): 0.8 µM; GI50 (UO-31): 3 µM; GI50 (A498): 2.9 µM

**Q.** What does the source list for C1=C[C@H]2/C=C/CCCCC/C=C\CCN3C=[N+](CCC3)C[C@H]2[C@@H]2CCCC[C@@H]12?
**A.** GI50 (SF-295): > 20 µM; GI50 (UO-31): > 20 µM; GI50 (A498): > 20 µM

**Q.** What does the source list for C1=C[C@H]2/C=C/CCCCC/C=C\CCNCCCNC[C@H]2[C@@H]2CCCC[C@@H]12?
**A.** GI50 (SF-295): > 20 µM; GI50 (UO-31): > 20 µM; GI50 (A498): > 20 µM

**Q.** C1=C/[C@H]2[C@@H]3CCCC[C@H]3C[C@@H]2NCCCN[C@@H]2C[C@@H]3CCCC[C@H]3[C@@H]2/C=C/1 [HALICLONADIAMINE] was tested. Which GI50 (SF-295) did it give?
**A.** Its GI50 is 6.3 µM.

**Q.** And the GI50 (UO-31)?
**A.** Its GI50 is 8 µM.

**Q.** And the GI50 (A498)?
**A.** Its GI50 is 5.9 µM.
